Screens (PubChem BioAssay)
Only a selection was taken, and hits are over-represented in it overall.
L major viab = inhibitors of Leishmania major promastigote growth; Leishmania major promastigotes, resazurin fluorescence viability; 200,000 tested, 9% active; inhibition, % at 10 µM;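 note: promastigotes grown with compound for 44 hours at 28 °C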
Redox H2O2 prof = compounds producing H2O2 with reducing agent – biochemical, NIH compound library profiling, artefact control for MLSCN library redox annotation, primary screen; DTT-dependent redox cycling H2O2, phenol red/HRP absorbance; 100% = 100 µM peroxide control, 0% = buffer; activation, % at 10 µM; 200,000 tested, 0.03% active;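 active = activation of at least 50% relative to the plate's high and low controls in the primary single-dose screen; inactive = activation below 50%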;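 note: compound incubated with DTT at 0.8 mM final as the reducing agent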
Diaphorase inh = diaphorase inhibition or chemical oxidation counter-screen; diaphorase resazurin-to-resorufin fluorescence, NADH, 16 min; bacterial (C. kluyveri) enzyme, not human; inhibition, % at 20 µM; 190,000 tested, 0.69% active; AID 1217;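 active = primary screen inhibition at 20 µM above a set limit, cut at about 50% in these data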;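 note: plate controls were DMSO with full reaction for no effect and wells lacking NADH for full effect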
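Test system: diaphorase enzyme from Clostridium kluyveri; amount: diaphorase at 0.14 U/mL in enzyme working solution; detection: fluorescence of resorufin formed from resazurin, Ex 544/Em 590 nm; times: reaction incubation of 16 min at room temperature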
Diaph act CS = activates diaphorase or chemically reduces, flagging diaphorase assay artifacts | Diaphorase/resazurin coupled assay, resorufin fluorescence, 16 min; active compounds read high; 1 = vehicle wells, 0 = NADH-free wells | activation factor at 20 µM | 190,000 tested, 0.005% active | AID 1229;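 active = diaphorase activity raised at least twofold by the compound at 20 µM; inactive = activation factor below 2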
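Material: Purified diaphorase enzyme from Clostridium kluyveri | Buffer or medium: 50 mM HEPES pH 7.4 with 4.542 mM MgCl2, 0.005% Tween 20 | Times: 16 min enzyme reaction, ambient temperature | Signal: Red resorufin fluorescence at 544/590 nm excitation/emission | Measure: Increased resorufin signal from activators or reducing compounds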
PfGluPho inh = PfG6PD (Plasmodium falciparum) enzyme inhibition; PfGluPho enzyme, NADPH resazurin-diaphorase fluorescence; inhibition, % at 20 µM; 350,000 tested, 0.78% active;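 active = inhibition reaching at least a set limit at 20 µM in the primary screen, cut at about 59% in these data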;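 note: 0% = DMSO wells with substrate and 100% = DMSO wells lacking glucose-6-phosphate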
G6PDH counter = L. mesenteroides G6PDH inhibition counter-screen | Purified L. mesenteroides G6PDH, diaphorase/resazurin coupled fluorescence, 45 min | inhibition, % at 5 µM | 200,000 tested, 0.12% active | AID 1020
An asterisk follows results filed as active; nt = not tested or not shown. Cut-off read from the data, not from the text of the source, unless noted: active = inhibition above about 50%; inactive = the rest.

SMILES	L major viab	Redox H2O2 prof	Diaphorase inh	Diaph act CS	PfGluPho inh	G6PDH counter
CCC/C=C/c1ccc(CN2C(C(C)C)C(=O)N(Cc3cn(CC4CCCCC4)nn3)CCS2(=O)=O)cc1 (stereo not drawn)	nt	nt	nt	nt	23	nt
Oc1ccc(C[C@H]2CNCCN2CC2(c3ccccc3)CC2)cc1	nt	nt	nt	nt	-8	nt
CCOC(=O)C1=C(C)Nc2sc(C(=O)c3ccc(F)cc3)c(N)c2C1c1ccc(C(=O)OC)cc1 (stereo not drawn)	91*	0	8	0.9	4	-20
S=C(Nc1ccc(Cl)cc1)N1CCN(Cc2ccccc2)CC1	-4	-1	nt	nt	5	24
CCSc1nc(-c2ccc(OC)cc2)n(-c2nc3ccccc3s2)n1	7	2	25	0.8	43	-40
O=C(/C=C/c1ccc(Cl)cc1Cl)Nc1cccc(S(=O)(=O)NC2=NCCCCC2)c1	51*	0	25	0.8	7	16
O=C(c1cc(COc2ccc(F)cc2Cl)on1)N1CCN(c2cnccn2)CC1	nt	nt	nt	nt	2	nt
COc1ccc(NC(=O)c2nn(C)cc2[N+](=O)[O-])cc1	nt	nt	nt	nt	4	nt
COc1nc(-c2ccccc2)cc(-c2ccc(OC)c(OC)c2)n1	61*	6	-3	1	20	-8
O=C(CN1C(=O)NC(Cc2c[nH]c3ccccc23)C1=O)Nc1cccc(S(=O)(=O)N2CCCCCC2)c1 (stereo not drawn)	64*	0	26	0.7	26	-5
O=C(c1ccc(Cl)cc1)C1CCN(Cc2ccccc2)CC1	nt	nt	nt	nt	-9	nt
CCCCNc1nc(Nc2ccc(C)c(Cl)c2)c2cnn(C)c2n1	nt	nt	nt	nt	26	nt
COc1ccc(N2CCN(CCNC(=O)Nc3ccc(C)c(Cl)c3)CC2)cc1	nt	nt	nt	nt	-4	nt
CCOC(=O)c1cnn(-c2ccccc2)c1-n1cccc1C(=O)C(=O)Nc1ccc(F)cc1	0	-8	24	0.8	29	8
COc1cc(OC)c(-c2nnc(-c3ccc(OC)c(OC)c3OC)o2)cc1OC	56*	-5	4	1	4	-32
O=C(COc1ccc(Cl)cc1Cl)NC(=S)Nc1ccccc1C(=O)O	-6	-1	53*	0.5	nt	8
CC(C)(C)c1ccc(OCC(=O)O/N=C(\N)c2ccncc2)cc1	nt	nt	nt	nt	11	nt
CC(=O)c1nc(N2C(=O)CC(Cc3cc(C)cc(C)c3)C2=O)sc1C (stereo not drawn)	54*	0	8	0.9	-1	-13
CCC(=O)Nc1cccc(C(=O)Nc2nccs2)c1	14	0	0	1	-5	4
CCNC(=O)NC(=O)C(C)OC(=O)CCCSc1nc2ccccc2s1 (stereo not drawn)	64*	-1	-4	1	5	3
Cc1c(Br)c(C(F)(F)F)nn1CC(=O)NCc1ccccc1	-6	0	20	0.8	13	1
Cc1ccc(NC(=O)N2CCCCCC2)c(C)c1	nt	nt	nt	nt	18	nt
CC(C)(C)NC(=O)COc1ccc(CNCc2cccnc2)cc1	89*	-1	0	1	-19	8
Cc1cc(NC(=O)C(C)SCC(=O)OCC(=O)N(C)c2ccccc2)no1 (stereo not drawn)	nt	nt	nt	nt	1	nt
Cc1ccc(Nc2cnn(C34CC5CC(CC(CC(=O)O)(C5)C3)C4)c(=O)c2Cl)cc1	1	0	21	0.8	-5	-4
SMILES	L major viab	Redox H2O2 prof	Diaphorase inh	Diaph act CS	PfGluPho inh	G6PDH counter
O=[N+]([O-])c1ccc2c(c1)/C(=N\O)c1ccccc1-2	nt	nt	nt	nt	-16	nt
OCC1(CCCc2ccccc2)CCN(Cc2ccc(F)cc2)CC1	91*	0	nt	nt	6	13
COc1cc(-c2cc(N)n(S(=O)(=O)c3ccc(F)cc3)n2)cc(OC)c1OC	22	-2	14	0.9	17	11
Cc1ccc(-c2nnn3c2nc(NCCc2ccc(S(N)(=O)=O)cc2)c2ccccc23)cc1	73*	0	2	1	3	-2
C[C@@H]1CN([C@H](C)CO)C(=O)CCCn2nncc2CO[C@H]1CN(C)Cc1ccc2c(c1)OCCO2	nt	nt	nt	nt	6	nt
CN(C(=O)CSc1nnc(-c2ccc(F)cc2)n1C)C1CCS(=O)(=O)C1 (stereo not drawn)	nt	nt	nt	nt	12	nt
CCCCNC(=S)Nc1ccc2nc3n(c(=O)c2c1)CCCCC3	51*	0	11	0.9	1	2
COc1ccc(C2CC(c3cccs3)=NN2c2ccc(C=O)cc2)cc1 (stereo not drawn)	92*	1	11	0.9	14	-3
O=C1N(CCCCN2C(=O)C3(OCCO3)c3ccccc32)c2ccccc2C12OCCO2	59*	2	18	0.8	-15	-8
CCCOc1ccc(-c2c(C(=O)N/N=C(\C)c3ccncc3)nnn2-c2nonc2N)cc1	nt	nt	nt	nt	6	nt
CCOCCCNC(=S)Nc1ccc2nc(N3CCCC3)cc(C)c2c1	100*	0	6	0.9	25	1
CC(C)CN(Cc1c(O)ccc2ccccc12)CC(C)C	1	0	44	0.6	17	32
Cc1ccc(C)c2[nH]c(=O)c(CN(Cc3ccc4c(c3)OCO4)Cc3nnnn3Cc3ccco3)cc12	58*	1	14	0.9	11	2
Cc1ccccc1Cn1c(=N)n(CC(=O)c2ccc([N+](=O)[O-])cc2)c2ccccc21	100*	1	5	0.9	24	-1
O=C(NC1CCN(Cc2ccccc2)CC1)C(NS(=O)(=O)c1cccc2nsnc12)c1ccccc1 (stereo not drawn)	51*	9	-7	1.1	-26	6
COC(=O)C(C(=O)OC)C1C=CCN(C(C)=O)C1 (stereo not drawn)	nt	nt	nt	nt	-22	nt
COc1cccc(OCC(O)CN2CCC(C)CC2)c1 (stereo not drawn)	71*	18	-2	1	-8	2
CCOC(=O)c1ccc(-n2c(C)ccc2C)cc1	-4	0	-1	1	2	6
CCOC(=O)c1c(C)[nH]c(C(=O)COC(=O)CNC(=O)c2ccc(Cl)cc2Cl)c1C	52*	0	-5	1.1	-24	-1
C=CCn1c(O)c(N=NC(=O)OCC)c2ccccc21	-6	0	7	0.9	-7	1
COCCNC(=O)CSc1ccc(C)cc1	-6	-2	3	1	0	0
C/C(=C\c1ccccc1)CN1CCC(C(=O)N2CCC(C)CC2)CC1	93*	0	6	0.9	-10	3
